Bioassay records: PubChem, several laboratories
A selection: hits, their analogues and other compounds. The true share with any hit is near 2.5%.
UCH37 inh = inhibitors of human UCH37 deubiquitinase, primary screen, biochemical, Ub-AMC cleavage, fluorescence; purified proteasome/UCH37; inhibition, % (no concentration beside the values); Ubiquitin carboxyl-terminal hydrolase isozyme L5 (Homo sapiens), Q9Y5K5; actives 0.33% (n = 330,000);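 active means mean inhibition over replicate wells above about 20%, limit read from the data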;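 further: 0% = compound-free wells with enzyme and 100% = wells lacking proteasome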
Target sequence (Q9Y5K5 whole entry, looked up): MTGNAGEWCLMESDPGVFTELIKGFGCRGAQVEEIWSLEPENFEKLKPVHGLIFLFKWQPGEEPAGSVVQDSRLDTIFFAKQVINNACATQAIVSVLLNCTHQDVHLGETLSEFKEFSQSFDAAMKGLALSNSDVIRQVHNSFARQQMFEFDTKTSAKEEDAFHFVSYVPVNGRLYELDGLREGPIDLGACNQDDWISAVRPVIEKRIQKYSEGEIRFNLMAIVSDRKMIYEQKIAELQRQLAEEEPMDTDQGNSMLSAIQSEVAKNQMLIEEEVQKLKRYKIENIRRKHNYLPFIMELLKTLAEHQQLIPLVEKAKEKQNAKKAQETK
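assay system = human UCH37 enzyme supplied as purified proteasome complex | amount = proteasome at 0.15 nM in the dispensed enzyme solution | schedule = 30 min compound-proteasome preincubation then 25 min substrate reaction, room temperature | measured by = fluorescence, ex 355 nm, em 460 nm | benchmarks = no-proteasome wells (full inhibition) and compound-free wells (no inhibition)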
T cell HTS = modulators of CD8 T cell-vesicle binding, primary screen, mouse 2C CD8+ T cells, flow cytometry; response (vesicle binding), % at 7 µM; actives 0.068% (n = 330,000); 2C CD8+ T cell-vesicle binding; stronger effect = lower value; AID 2052, 2009;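 active means response, share of CD8 T cells binding vesicles, and their 90th percentile fluorescence all below set limits, cut at about 80% in these data, passing the limit was not always enough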;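 further: values below 100% mean blocked vesicle binding to the CD8+ T cells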
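Assay system: 2C TCR transgenic mouse naive CD8+ T cells, MACS-purified | Read-out: CD8+ gate FL2 mean fluorescence as % of same-row positive control | Signal: High-throughput flow cytometry with anti-B7-1 and anti-CD8 staining | Timing: Binding step 1.5 h, 37 °C, antibody labelling 20 min, ice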
MEKK3 PB1 HTS = modulators of MEKK3-MEK5 PB1 binding, primary screen, biochemical, wildtype MEKK3, multiplex bead flow cytometry, Alexa488-MEK5. Mitogen-activated protein kinase kinase kinase 3 (Homo sapiens), Q99759. bead-based flow cytometry, Alexa488-MEK5 binding to MEKK3; actives lie on both sides; 0 = blocked by unlabeled MEK5, 100 = vehicle. binding response (% of control), % at 10 µM. actives 1.4% (n = 290,000). AID 1529, 2009;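 active means binding response more than 3 SD above or below the average of its plate-row segment, actives on both sides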;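 further: Alexa488 bead fluorescence after subtracting the streptavidin-only scavenger bead signal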
Rce1 inhib = yeast Rce1p protease inhibitors, primary screen, biochemical, fluorescence, cell-free homogeneous; CAAX prenyl protease 2 (Saccharomyces cerevisiae (strain ATCC 204508 / S288c)), Q03530; calls only; actives 0.27% (n = 290,000); yeast membranes, quenched prenylated peptide cleavage fluorescence;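 active means fall in fluorescence gain of 50% or more versus controls, with final raw signal at or below 3038400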;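 further: plate controls were neutral control wells for no effect and wells lacking membranes for full effect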
Target sequence (Q03530 whole entry, looked up): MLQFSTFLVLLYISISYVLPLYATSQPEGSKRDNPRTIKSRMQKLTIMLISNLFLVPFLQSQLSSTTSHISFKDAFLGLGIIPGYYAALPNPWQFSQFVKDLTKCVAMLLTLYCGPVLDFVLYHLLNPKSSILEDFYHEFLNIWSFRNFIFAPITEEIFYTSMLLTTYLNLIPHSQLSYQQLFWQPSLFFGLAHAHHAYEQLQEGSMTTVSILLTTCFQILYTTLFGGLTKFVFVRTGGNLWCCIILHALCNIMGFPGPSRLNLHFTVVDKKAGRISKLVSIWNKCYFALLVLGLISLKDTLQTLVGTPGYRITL
MEKK2 WT-MEK5 = modulators of MEK5 binding to wildtype MEKK2, primary screen, biochemical, multiplex bead flow cytometry, Alexa488-MEK5. Mitogen-activated protein kinase kinase kinase 2 (Homo sapiens), Q9Y2U5. Alexa488-MEK5 binding to MEKK2 WT; actives lie on both sides. binding response (% of control), % at 10 µM. actives 1.1% (n = 290,000). AID 1531, 2009; in the data active means binding response below about 67% or above about 130%
MEKK2 mut-MEK5 = MEK5 binding signal on mutant MEKK2 PB1, primary screen, biochemical, multiplex bead flow cytometry, Alexa488-MEK5 | Alexa488-MEK5 binding to MEKK2 mutant | percent response, % at 10 µM | actives 0.35% (n = 290,000); in the data active means percent response above about 24%, passing the limit was not always enough
MEKK2wt confirm = modulators of MEK5 binding to wildtype MEKK2, confirmation, biochemical, single concentration, multiplex bead flow cytometry; shares compounds with MEKK3 PB1 HTS; Alexa488-MEK5 binding to MEKK2 WT; actives lie on both sides; binding response (% of control), % at 10 µM; actives 2.4% (n = 5,900); in the data active means binding response below about 16% or above about 210%; inactive means in between
MEKK2mut confirm = mutant MEKK2 PB1-MEK5 binding signal retest – biochemical, single concentration, multiplex bead flow cytometry, confirmation; shares compounds with MEKK3 PB1 HTS; Alexa488-MEK5 binding to MEKK2 mutant; percent response, % at 10 µM; actives 2% (n = 5,900); AID 1893, 2009; in the data active means percent response mostly above about 71%, no sharp cut-off; inactive means mostly below about 38%;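 further: higher means compound restores mutant binding toward wildtype level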
MEKK3 confirm = MEKK3 wild-type PB1 binding to MEK5, inhibitors, confirmation, biochemical, bead multiplex flow cytometry, single concentration, wildtype; binding response (% of control), % at 10 µM; shares compounds with MEKK3 PB1 HTS; Alexa488-MEK5 binding to MEKK3; stronger effect = lower value; AID 1894, 2009; actives 1.8% (n = 5,900);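 active means binding response below 72% of control, or above a set upper limit, though filed actives all read lower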;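 further: 100% = DMSO only wells and 0% = binding blocked by excess unlabeled MEK5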
* = called active by the depositor; i = inactive; . = not tested or not shown; [ ] = remark or other dose.

SMILES	UCH37 inh	T cell HTS	MEKK3 PB1 HTS	Rce1 inhib	MEKK2 WT-MEK5	MEKK2 mut-MEK5	MEKK2wt confirm	MEKK2mut confirm	MEKK3 confirm
CCOC(=O)/C=C1\Nc2ccccc2SC1=O	4	196	2.0*[inhibitor]	i	2.0*[inhibitor]	-18	103	-4	100
COc1nc(N(C)C)nc(N(C)c2cc(Cl)cc(Cl)c2)n1	4	195	104	i	107	12	.	.	.
O=C(Nc1ccc(F)cc1)c1ccc(CSc2ccccc2)o1	2	303	145*	i	107	0	106	2	105
CC(NC(=O)c1ccccc1)C(=O)NN=Cc1ccccc1 (stereo not given)	-2	.	.	.	.	.	.	.	.
COc1ccc(N(CC(=O)N2CCN(c3ccc(F)cc3)CC2)S(=O)(=O)c2c(C)n[nH]c2C)cc1	-1	313	128*	i	108	-1	95	-8	98
COc1cc(OC)c2c(-c3ccccc3)cc(=O)oc2c1C(CC(=O)N1CCCC1)c1ccc2c(c1)OCO2 (stereo not given)	-1	.	109	i	112	5	.	.	.
CC(=NNc1ccccn1)c1ccc(S(=O)(=O)NCc2ccco2)cc1	6	.	.	.	.	.	.	.	.
N=c1oc2ccc3ccccc3c2cc1-c1nc(-c2ccccc2)cs1	-61	576	146*	i	96	-1	94	-6	94
Cc1cc(C)n(CCC(=O)N=Nc2c(O)[nH]c3ccccc23)n1	9	496	101	i	100	-2	.	.	.
COc1cccc(C(=O)NC(=S)Nc2ccc(Cl)cc2C(=O)O)c1	-2	243	131*	i	130	25	100	3	103
COc1ccc(C(C)C)cc1S(=O)(=O)N1CCN(C)CC1	1	608	133*	i	133	10	112	3	107
O=C(CCNC(=O)OCc1ccccc1)NC1CCCCC1	0	174	135*	i	105	3	94	3	100
CCN(CC)c1ccc2c(O)cc(=O)oc2c1	-120	199	102	i	92	-7	.	.	.
O=C(O)c1ccc2nc(CO)[nH]c2c1	2	516	2.0*[inhibitor]	i	2.0*[inhibitor]	-16	107	0	102
N#Cc1ccc2[nH]c(CO)c(-c3ccccc3)c2c1	.	457	0.0*[inhibitor]	i	-13*[inhibitor]	-21	106	-2	106
CC(C)OP(=O)(OC(C)C)C(O)c1ccc2c(c1)OCO2 (stereo not given)	0	219	99	i	106	-1	.	.	.
Cc1cccc(-c2cc3nc4c(c(NCc5ccco5)n3n2)CCCC4)c1	-42	34	110	i	136*	16	108	1	104
CCCn1ncc(C=NO)c1C	0	.	.	.	.	.	.	.	.
COc1ccc(Cc2nc3ccccc3n2CC(=O)NN=Cc2ccc(C)cc2O)cc1OC	-2	.	.	.	.	.	.	.	.
O=C(CCNC(=O)c1ccccc1Cl)Nc1ccncc1	2	588	101	i	105	3	.	.	.
Cc1ccc(C(=O)NN=C(CC(=O)c2cccs2)C(F)(F)F)cc1	6	.	.	.	.	.	.	.	.
Cc1cc(C)nc(NN=C2CCSc3ccc(F)cc32)n1	4	.	.	.	.	.	.	.	.
Cc1cccc(NC(=O)/C(C#N)=C/c2ccc(Sc3ccccc3)o2)c1C	-5	298	128*	i	99	-1	99	0	104
COc1ccc(C[C@H]2CN3C(=NC[C@@H]3Cc3ccccc3)N2CCNC(=O)c2ccc(C)c(Br)c2)cc1	3	415	109	i	271*	132*	200	56	102
c1ccc(C(NCCNC(c2ccccc2)c2ccccc2)c2ccccc2)cc1	2	209	111	i	142*	27*	151	26	108
SMILES	UCH37 inh	T cell HTS	MEKK3 PB1 HTS	Rce1 inhib	MEKK2 WT-MEK5	MEKK2 mut-MEK5	MEKK2wt confirm	MEKK2mut confirm	MEKK3 confirm
O=C(Nc1ccc(Cl)c(Cl)c1)c1ccc(Cl)c(Cl)c1	.	28	97	i	162*	56*	142	16	105
O=C1CCCC(=NNC(=O)c2ccc(CSc3cccc4cccnc34)cc2)C1	-86	.	.	.	.	.	.	.	.
CN(C)CCCNC(=O)/C(=C\c1ccc(-c2cccc([N+](=O)[O-])c2)o1)NC(=O)c1ccccc1	4	0	109	i	101	6	.	.	.
O=C(NN=Cc1ccco1)C(O)C(O)C(=O)NN=Cc1ccco1 (stereo not given)	2	.	.	.	.	.	.	.	.
Cc1ccc(NC(=O)CSc2n[nH]c(C)c2[N+](=O)[O-])cc1C	0	229	131*	i	104	0	100	2	100
COc1ccc(C(=O)N(CC2CCCO2)C(C(=O)NCCC(C)C)c2ccc(C)cc2)cc1OC (stereo not given)	2	160	132*	i	111	2	90	1	94
CC(C)CNC(=O)CSc1nnc2ccccn12	-4	283	53*[inhibitor]	i	77	-4	105	-2	103
C#CCOCCOCCOCCNc1nc(N2CCN(C(=O)[C@H](Cc3cc4ccccc4[nH]3)n3cc([C@@H](N)C(C)CC)nn3)CC2)nc(N2CCN(C(=O)[C@H](CCCCN)n3cc([C@@H](N)CC(C)C)nn3)CC2)n1 (stereo not given in full)	5	569	111	i	247*	95*	232*	89*	113
O=C(O)c1ccc(C=NNc2nc(N3CCCCC3)nc(N3CCCCC3)n2)cc1	5	.	.	.	.	.	.	.	.
